In ChEMBL document CHEMBL3046803, “Synthesis and insecticidal activities of novel anthranilic diamides containing acylthiourea and acylurea” (2012):
Activity calls are given as the source filed them. No cut-off for these calls is given here.

What was measured:
[1] = biological target: Voltage-dependent L-type calcium channel, putative (Pediculus humanus subsp. corporis) (UniProt E0VY79); test: Inhibition of voltage-dependent L-type calcium channel in Spodoptera exigua neurons assessed as peak calcium current at 0.001 mM measured 8 min post dose by electrophysiology method (reference value: 90.85 +/- 0.65%); parameters: scale not given: the % may be the effect or the level left
Sequence of Voltage-dependent L-type calcium channel, putative (Pediculus humanus subsp. corporis) (E0VY79 as listed by the source): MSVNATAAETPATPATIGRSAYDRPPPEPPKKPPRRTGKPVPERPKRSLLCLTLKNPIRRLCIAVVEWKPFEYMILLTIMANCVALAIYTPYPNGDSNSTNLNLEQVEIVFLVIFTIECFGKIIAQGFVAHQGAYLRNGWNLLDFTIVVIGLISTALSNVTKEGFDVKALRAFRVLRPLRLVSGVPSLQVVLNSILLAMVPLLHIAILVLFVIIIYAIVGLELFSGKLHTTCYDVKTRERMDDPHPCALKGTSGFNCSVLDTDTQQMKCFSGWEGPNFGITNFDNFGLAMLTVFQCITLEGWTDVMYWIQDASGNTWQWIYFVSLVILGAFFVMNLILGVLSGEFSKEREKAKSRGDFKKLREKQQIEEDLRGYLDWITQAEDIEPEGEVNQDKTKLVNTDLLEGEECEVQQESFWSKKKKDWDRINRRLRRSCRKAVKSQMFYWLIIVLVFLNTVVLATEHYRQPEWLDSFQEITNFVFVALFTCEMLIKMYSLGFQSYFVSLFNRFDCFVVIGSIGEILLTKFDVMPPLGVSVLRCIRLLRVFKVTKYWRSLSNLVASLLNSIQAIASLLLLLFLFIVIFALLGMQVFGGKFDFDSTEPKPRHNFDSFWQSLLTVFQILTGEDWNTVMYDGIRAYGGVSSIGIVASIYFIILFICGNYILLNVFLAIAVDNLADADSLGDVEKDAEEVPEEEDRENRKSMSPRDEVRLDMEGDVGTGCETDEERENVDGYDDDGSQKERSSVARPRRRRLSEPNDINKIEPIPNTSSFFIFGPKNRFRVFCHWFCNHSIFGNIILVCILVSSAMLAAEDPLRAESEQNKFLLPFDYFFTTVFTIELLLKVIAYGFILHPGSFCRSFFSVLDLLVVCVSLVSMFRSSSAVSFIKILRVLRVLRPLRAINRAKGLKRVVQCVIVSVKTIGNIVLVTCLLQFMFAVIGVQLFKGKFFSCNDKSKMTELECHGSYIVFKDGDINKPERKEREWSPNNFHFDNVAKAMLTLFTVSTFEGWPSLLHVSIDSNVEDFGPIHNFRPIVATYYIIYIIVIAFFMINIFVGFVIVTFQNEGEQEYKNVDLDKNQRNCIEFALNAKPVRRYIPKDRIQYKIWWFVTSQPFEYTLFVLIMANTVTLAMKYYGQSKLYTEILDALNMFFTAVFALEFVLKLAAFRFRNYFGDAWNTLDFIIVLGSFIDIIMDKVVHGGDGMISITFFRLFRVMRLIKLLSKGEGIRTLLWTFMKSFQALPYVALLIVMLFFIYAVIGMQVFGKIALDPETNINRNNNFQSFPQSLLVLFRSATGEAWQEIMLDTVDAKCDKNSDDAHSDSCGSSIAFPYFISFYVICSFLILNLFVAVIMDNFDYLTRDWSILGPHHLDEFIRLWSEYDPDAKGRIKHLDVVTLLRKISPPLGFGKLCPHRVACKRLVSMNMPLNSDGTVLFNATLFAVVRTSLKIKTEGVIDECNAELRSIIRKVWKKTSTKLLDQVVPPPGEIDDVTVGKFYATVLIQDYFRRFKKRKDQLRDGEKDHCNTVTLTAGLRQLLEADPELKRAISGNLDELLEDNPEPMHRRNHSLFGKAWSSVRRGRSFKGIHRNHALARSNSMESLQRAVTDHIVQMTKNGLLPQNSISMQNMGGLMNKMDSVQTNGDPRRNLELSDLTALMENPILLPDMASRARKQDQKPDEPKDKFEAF

[2] = biological target: Voltage-dependent L-type calcium channel, putative (Pediculus humanus subsp. corporis) (UniProt E0VY79); test: Inhibition of voltage-dependent L-type calcium channel in Spodoptera exigua neurons assessed as peak calcium current at 0.1 mM measured 1 min post dose by electrophysiology method (reference value: 104.47 +/- 2.33%); parameters: scale not given: the % may be the effect or the level left
Mythimna separata [3] = test: Insecticidal activity against Mythimna separata (Oriental armyworm) fourth-instar larvae infected Zea mays leaves assessed as larvicidal activity at 10 mg/L measured 2 days post dose; type: functional
How it was run: (§1)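 Foliar application test: individual corn (Tangyu 10) leaves were placed on moistened filter paper in Petri dishes.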

[4] = biological target: Voltage-dependent L-type calcium channel, putative (Pediculus humanus subsp. corporis) (UniProt E0VY79); test: Inhibition of voltage-dependent L-type calcium channel in Spodoptera exigua neurons assessed as peak calcium current at 0.1 mM measured 5 min post dose by electrophysiology method (reference value: 98.06 +/- 1.01%); parameters: scale not given: the % may be the effect or the level left
[5] = biological target: Ryanodien receptor (Spodoptera exigua) (UniProt H9CNL0); test: Inhibition of Ryanodine receptor in Spodoptera exigua neurons assessed as reduction in intracellular calcium level at 1000 mg/L pre-treated with 10 mg/ml heparin and 1 uM thapsigargin by calcium-imaging technique; type: cell-based
How it was run: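 Primary cultured S. exigua neurons were rinsed in saline, then loaded in the dark at 28 °C with 5 μM fluo-5N for 5 h in Ca-free saline (150 mM NaCl, 4 mM KCl, 2 mM MgCl₂, 2 mM EGTA, 10 mM HEPES, pH 6.9). They were treated with 10 mg/mL heparin for 20 min, then 1 μM thapsigargin for 10 min. Fluorescence was imaged (40× oil, 488/530 nm) and expressed as F/F₀.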

Mythimna separata [6] = test: Insecticidal activity against Mythimna separata (Oriental armyworm) fourth-instar larvae infected Zea mays leaves assessed as larvicidal activity at 50 mg/L measured 2 days post dose; type: functional; how it was run: as §1
[7] = biological target: Voltage-dependent L-type calcium channel, putative (Pediculus humanus subsp. corporis) (UniProt E0VY79); test: Inhibition of voltage-dependent L-type calcium channel in Spodoptera exigua neurons assessed as peak calcium current at 0.1 mM measured 8 min post dose by electrophysiology method (reference value: 90.85 +/- 0.65%); parameters: scale not given: the % may be the effect or the level left
[8] = biological target: Voltage-dependent L-type calcium channel, putative (Pediculus humanus subsp. corporis) (UniProt E0VY79); test: Inhibition of voltage-dependent L-type calcium channel in Spodoptera exigua neurons assessed as peak calcium current at 0.001 mM measured 5 min post dose by electrophysiology method (reference value: 98.06 +/- 1.01%); parameters: scale not given: the % may be the effect or the level left
[9] = biological target: Voltage-dependent L-type calcium channel, putative (Pediculus humanus subsp. corporis) (UniProt E0VY79); test: Inhibition of voltage-dependent L-type calcium channel in Spodoptera exigua neurons assessed as peak calcium current at 0.1 mM measured 10 min post dose by electrophysiology method (reference value: 85.44 +/- 1.14%); parameters: scale not given: the % may be the effect or the level left
Culex pipiens pallens = test: Insecticidal activity against Culex pipiens pallens (mosquito) fourth-instar larvae assessed as larvicidal activity at 2 mg/L measured 3 days post dose; type: functional
How it was run: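 Mosquito larvicidal test: compounds were dissolved in acetone and diluted with distilled water to the test concentrations.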

[10] = biological target: Voltage-dependent L-type calcium channel, putative (Pediculus humanus subsp. corporis) (UniProt E0VY79); test: Inhibition of voltage-dependent L-type calcium channel in Spodoptera exigua neurons assessed as peak calcium current at 0.1 mM measured 4 min post dose by electrophysiology method (reference value: 99.66 +/- 1.64%); parameters: scale not given: the % may be the effect or the level left
[11] = biological target: Voltage-dependent L-type calcium channel, putative (Pediculus humanus subsp. corporis) (UniProt E0VY79); test: Inhibition of voltage-dependent L-type calcium channel in Spodoptera exigua neurons assessed as peak calcium current at 0.1 mM at -70 mV holding potential measured 5 min post dose by electrophysiology method
[12] = biological target: Voltage-dependent L-type calcium channel, putative (Pediculus humanus subsp. corporis) (UniProt E0VY79); test: Inhibition of voltage-dependent L-type calcium channel in Spodoptera exigua neurons assessed as change in peak calcium current at 0.1 mM at -70 mV holding potential measured 1 min post dose by electrophysiology method
[13] = biological target: Voltage-dependent L-type calcium channel, putative (Pediculus humanus subsp. corporis) (UniProt E0VY79); test: Inhibition of voltage-dependent L-type calcium channel in Spodoptera exigua neurons assessed as increase in intracellular calcium level at 1000 mg/L measured 10 min post dose by calcium-imaging technique; type: cell-based
How it was run: (§2)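 S. exigua neurons were rinsed in physiological saline (pH 6.9). They were dye-loaded in the dark at 28 °C, either with 10 μM fluo-3-AM for 45 min in standard saline or with 5 μM fluo-5N for 5 h in EGTA Ca-free saline, then rinsed twice. [Ca²⁺]i was imaged on an inverted fluorescence microscope (40× oil, 488/530 nm) over 10 min. F/F₀ is relative to resting baseline; ≥6 repeats; mean ± SD.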

Mythimna separata [14] = test: Insecticidal activity against Mythimna separata (Oriental armyworm) fourth-instar larvae infected Zea mays leaves assessed as larvicidal activity at 5 mg/L measured 2 days post dose; type: functional; how it was run: as §1
[15] = biological target: Voltage-dependent L-type calcium channel, putative (Pediculus humanus subsp. corporis) (UniProt E0VY79); test: Inhibition of voltage-dependent L-type calcium channel in Spodoptera exigua neurons assessed as peak calcium current at 0.001 mM measured 3 min post dose by electrophysiology method (reference value: 101.76 +/- 2.7%); parameters: scale not given: the % may be the effect or the level left
[16] = biological target: Voltage-dependent L-type calcium channel, putative (Pediculus humanus subsp. corporis) (UniProt E0VY79); test: Inhibition of voltage-dependent L-type calcium channel in Spodoptera exigua neurons assessed as peak calcium current at 0.1 mM measured 3 min post dose by electrophysiology method (reference value: 101.76 +/- 2.7%); parameters: scale not given: the % may be the effect or the level left
[17] = biological target: Voltage-dependent L-type calcium channel, putative (Pediculus humanus subsp. corporis) (UniProt E0VY79); test: Inhibition of voltage-dependent L-type calcium channel in Spodoptera exigua neurons assessed as peak calcium current at 0.001 mM measured 4 min post dose by electrophysiology method (reference value: 99.66 +/- 1.64%); parameters: scale not given: the % may be the effect or the level left
[18] = biological target: Voltage-dependent L-type calcium channel, putative (Pediculus humanus subsp. corporis) (UniProt E0VY79); test: Inhibition of voltage-dependent L-type calcium channel in Spodoptera exigua neurons assessed as peak calcium current at 0.1 mM measured 2 min post dose by electrophysiology method (reference value: 102.75 +/- 2.45%); parameters: scale not given: the % may be the effect or the level left
Mythimna separata [19] = test: Insecticidal activity against Mythimna separata (Oriental armyworm) fourth-instar larvae infected Zea mays leaves assessed as larvicidal activity at 100 mg/L measured 2 days post dose; type: functional; how it was run: as §1
[20] = biological target: Voltage-dependent L-type calcium channel, putative (Pediculus humanus subsp. corporis) (UniProt E0VY79); test: Inhibition of voltage-dependent L-type calcium channel in Spodoptera exigua neurons assessed as peak intracellular calcium level at 1000 mg/L measured 10 min post dose by calcium-imaging technique relative to initial untreated control; type: cell-based; parameters: scale not given: the % may be the effect or the level left; how it was run: as §2
[21] = biological target: Voltage-dependent L-type calcium channel, putative (Pediculus humanus subsp. corporis) (UniProt E0VY79); test: Inhibition of voltage-dependent L-type calcium channel in Spodoptera exigua neurons assessed as change in peak calcium current at 0.001 mM at -70 mV holding potential measured 1 to 10 min post dose by electrophysiology method
[22] = biological target: Voltage-dependent L-type calcium channel, putative (Pediculus humanus subsp. corporis) (UniProt E0VY79); test: Inhibition of voltage-dependent L-type calcium channel in Spodoptera exigua neurons assessed as peak calcium current at 0.001 mM measured 10 min post dose by electrophysiology method (reference value: 85.44 +/- 1.14%); parameters: scale not given: the % may be the effect or the level left
[23] = biological target: Voltage-dependent L-type calcium channel, putative (Pediculus humanus subsp. corporis) (UniProt E0VY79); test: Inhibition of voltage-dependent L-type calcium channel in Spodoptera exigua neurons assessed as change in […] calcium level at 1000 mg/L measured 10 min post dose by calcium-imaging technique; how it was run: as §2
[24] = biological target: Voltage-dependent L-type calcium channel, putative (Pediculus humanus subsp. corporis) (UniProt E0VY79); test: Inhibition of voltage-dependent L-type calcium channel in Spodoptera exigua neurons assessed as peak calcium current at 0.1 mM at -70 mV holding potential measured 10 min post dose by electrophysiology method
Mythimna separata [25] = test: Insecticidal activity against Mythimna separata (Oriental armyworm) fourth-instar larvae infected Zea mays leaves assessed as larvicidal activity at 200 mg/L measured 2 days post dose; type: functional; how it was run: as §1
Mythimna separata [26] = test: Insecticidal activity against Mythimna separata (Oriental armyworm) fourth-instar larvae infected Zea mays leaves assessed as larvicidal activity at 20 mg/L measured 2 days post dose; type: functional; how it was run: as §1

SMILES: Cc1cc(Cl)cc(C(=O)NC(C)C)c1NC(=S)NC(=O)c1cc(Cl)nn1-c1ncccc1Cl
- Activity [1]: 81.2%
- Activity [2]: 91.5%
- Activity (Mythimna separata [3]): 100%
- Activity [4]: 70.2%
- inhibition [5]: Active
- Activity (Mythimna separata [6]): 100%
- Activity [7]: 61%
- Activity [8]: 84.4%
- Activity [9]: 54.7%
- Activity (Culex pipiens pallens): 40%
- Activity [10]: 74.4%
- Activity [11]: -1.64 nanoampere
- Activity [12]: 10 mV
- Activity [13]: Active
- Activity (Mythimna separata [14]): 40%
- Activity [15]: 95.8%
- Activity [16]: 80.7%
- Activity [17]: 90.1%
- Activity [18]: 84.1%
- Activity (Mythimna separata [19]): 100%
- Activity [20]: 117%
- inhibition [21]: inactive
- Activity [22]: 74.6%
- inhibition [23]: inactive
- Activity [24]: -1.27 nanoampere
- Activity (Mythimna separata [25]): 100%
- Activity (Mythimna separata [26]): 100%
